Converted amounts (≈) assume the structure as drawn.
Assays:
Format in all cases: functional
[1] = tested on: Mycobacterium tuberculosis; test: Antimicrobial activity against isoniazid resistant Mycobacterium tuberculosis SRI 1369 after 7 days; settings: SRI 1369, 168 h
Method in brief: (§1)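 MIC in µg/mL, retested on susceptible H37Rv (SRI 1345) in the same panel as single-drug-resistant strains: isoniazid-, rifampin- and ofloxacin-resistant. Percent inhibition recorded at the MIC concentration. Ratio taken as MIC H37Rv / MIC resistant strain.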

[2] = tested on: Mycobacterium tuberculosis; test: Antimicrobial activity against isoniazid resistant Mycobacterium tuberculosis SRI 1369 assessed as growth inhibition at MIC after 7 days; method in brief: as §1
[3] = Ratio of MIC for Mycobacterium tuberculosis H37Rv SRI 1345 to MIC for isoniazid resistant Mycobacterium tuberculosis SRI 1369; method in brief: as §1
[4] = tested on: Mycobacterium tuberculosis; test: Antimicrobial activity against rifampicin resistant Mycobacterium tuberculosis SRI 1367 after 7 days; settings: SRI 1367, 168 h; method in brief: as §1
[5] = tested on: Mycobacterium tuberculosis; test: Antimicrobial activity against rifampicin resistant Mycobacterium tuberculosis SRI 1367 assessed as growth inhibition at MIC after 7 days; method in brief: as §1
[6] = Ratio of MIC for Mycobacterium tuberculosis H37Rv SRI 1345 to MIC for rifampicin resistant Mycobacterium tuberculosis SRI 1367; method in brief: as §1
[7] = tested on: Mycobacterium tuberculosis; test: Antimicrobial activity against ofloxacin resistant Mycobacterium tuberculosis SRI 4000 after 7 days; settings: SRI 4000, 168 h; method in brief: as §1
[8] = tested on: Mycobacterium tuberculosis; test: Antimicrobial activity against ofloxacin resistant Mycobacterium tuberculosis SRI 4000 assessed as growth inhibition at MIC after 7 days; method in brief: as §1
[9] = Ratio of MIC for Mycobacterium tuberculosis H37Rv SRI 1345 to MIC for ofloxacin resistant Mycobacterium tuberculosis SRI 4000; method in brief: as §1

Compound | MIC [1] [µg/mL] | growth inhibition (GI) [2] [%] | Ratio [3] | MIC [4] [µg/mL] | growth inhibition (GI) [5] [%] | Ratio [6] | MIC [7] [µg/mL] | growth inhibition (GI) [8] [%] | Ratio [9]
CC(=O)c1c(C(F)(F)F)nc2cc(F)c(N3CCSCC3)cc2[n+]1[O-] | 0.75 (≈ 2 µM) | 89 | 1 | 0.38 (≈ 1.01 µM) | 75 | 2 | 0.19 (≈ 0.506 µM) | 62 | 4
O=C(c1ccco1)c1c(C(F)(F)F)[n+]([O-])c2cc(Cl)c(N3CCOCC3)cc2[n+]1[O-] | 0.5 (≈ 1.13 µM) | 78 | 4 | 0.5 (≈ 1.13 µM) | 66 | 4 | 0.25 (≈ 0.563 µM) | 76 | 8
COC(=O)c1c(C(F)(F)F)[n+]([O-])c2ccc(N3CCN(c4ccc(F)cc4)CC3)cc2[n+]1[O-] | 0.19 (≈ 0.407 µM) | 51 | 8 | 0.19 (≈ 0.407 µM) | 73 | 8 | 0.19 (≈ 0.407 µM) | 81 | 8
NNC(=O)c1ccncc1 [ISONIAZID] |  |  |  | 0.02 (≈ 0.146 µM) | 55 |  |  |  | 
CO[C@H]1/C=C/O[C@@]2(C)Oc3c(C)c(O)c4c(O)c(c(/C=N/N5CCN(C)CC5)c(O)c4c3C2=O)NC(=O)/C(C)=C\C=C\[C@H](C)[C@H](O)[C@@H](C)[C@@H](O)[C@@H](C)[C@H](OC(C)=O)[C@@H]1C [RIFAMPIN] | 0.05 (≈ 0.0608 µM) | 72 |  |  |  |  | 0.195 (≈ 0.237 µM) | 53 | 
CC(=O)c1c(C(F)(F)F)[n+]([O-])c2cc(F)c(N3CCCCC3)cc2[n+]1[O-] | 0.25 (≈ 0.67 µM) | 57 |  | 0.25 (≈ 0.67 µM) | 68 |  | 0.25 (≈ 0.67 µM) | 84 | 
Cc1c(C(=O)/C=C/c2ccccc2)[n+]([O-])c2cc(Cl)ccc2[n+]1[O-] | 1 (≈ 2.93 µM) | 64 | 2 | 0.5 (≈ 1.47 µM) | 51 | 4 | 0.5 (≈ 1.47 µM) | 100 | 4
